ARNT TACC3 PPI: disruptors of human ARNT/TACC3 interaction; Q9Y6A5; AlphaScreen His-ARNT PAS-B/GST-TACC3 binding, luminescence; TACC3 fragment carries E629A point mutation; inhibition, % at 9.99 µM; actives 0.66% (n = 390,000); AID 623870;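 active = mean inhibition of replicates at least 50% and at least half of replicates each reaching 50%; inconclusive = half or more replicates reach 50% but mean below 50%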
FGF22 binding: FGF22 (human) thermal shift binding | recombinant FGF22 thermal shift, SYPRO orange fluorescence; percent of sucrose octasulfate shift, DMSO zero | activity (Tm shift, normalised), % at 9.99 µM | actives 1.5% (n = 340,000) | AID 651658;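 active = mean Tm shift, scaled 0 neutral to 100 positive control, at about 1.3% or above, every replicate too, limit read from the data; inconclusive = no clear call, values can overlap the other calls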
Target sequence (Q9HCT0 whole entry, looked up): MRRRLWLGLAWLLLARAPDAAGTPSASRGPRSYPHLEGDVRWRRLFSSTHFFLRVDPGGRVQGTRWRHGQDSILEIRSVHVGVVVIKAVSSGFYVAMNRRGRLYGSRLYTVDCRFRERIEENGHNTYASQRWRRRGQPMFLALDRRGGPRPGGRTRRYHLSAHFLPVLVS
DENV2 CPE rescue: protects cells from dengue virus 2 cytopathic effect | CPE inhibition, % at 9.99 µM | actives 1.7% (n = 350,000) | DENV2-infected cells, cytopathic effect rescue, plate reader | AID 651640; in the data active = CPE inhibition above about 20%, passing the limit was not always enough; inconclusive = no clear call, values can overlap the other calls; tested in BHK-21 cells
XiGFP reactiv: activators of X-chromosome reactivation in mouse fibroblasts; activation, % at 7.58 µM; AID 743238; XiGFP mouse fibroblasts, % GFP-positive cells imaging, 3 d; cells co-treated with 5-aza-dC sensitizer; scaled so ellipticine positive control = 100%; actives 0.055% (n = 360,000);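 active = mean normalized replicate activation at least 10% and every replicate at or above 10%; inconclusive = only one of the two criteria met; inactive = mean below 10% and not all replicates reach 10%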
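Assay system: SV40-immortalized XiGFP fibroblast cells, line 68-5-11; buffer or medium: DMEM plus 5-aza-dC sensitizer; compound: one concentration, pinned; timing: compounds 3 days, fix/stain 15 min at room temperature; benchmarks: positive control ellipticine, 6 µM final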
FN deposit inh: fibronectin deposition inhibition. AH1F fibroblasts, Alexa488-fibronectin deposition fluorescence, overnight. inhibition, % at 12.6 µM. actives 0.086% (n = 350,000). AID 743247;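 active = mean inhibition across replicates of 30% or more, regardless of how many single replicates reach that level; inconclusive = mean under 30% yet at least half of replicates reach 30%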
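Material: AH1F fibroblasts assembling fluorescent fibronectin matrix; amount: 10000 AH1F cells/well; medium: DMEM, 2% serum; reagent: Alexa488-fibronectin, 24 nM final in well; dosing: single compound dose, delivered by pin transfer; incubation: 1 h adhesion, overnight exposure; detection: fluorescence after three HBSS washes, excitation 485 nm, emission 525 nm; measure: fibronectin deposition inhibition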
SIRT5 inh: blocks human SIRT5 desuccinylation of peptide | AID 652115 | actives 1.1% (n = 330,000) | Purified SirT5, succinyl-peptide AMC, trypsin-coupled fluorescence | inhibition, % at 15 µM; in the data active = inhibition above about 15%; inconclusive = no clear call, values can overlap the other calls
Target sequence (Q9NXA8 whole entry, looked up): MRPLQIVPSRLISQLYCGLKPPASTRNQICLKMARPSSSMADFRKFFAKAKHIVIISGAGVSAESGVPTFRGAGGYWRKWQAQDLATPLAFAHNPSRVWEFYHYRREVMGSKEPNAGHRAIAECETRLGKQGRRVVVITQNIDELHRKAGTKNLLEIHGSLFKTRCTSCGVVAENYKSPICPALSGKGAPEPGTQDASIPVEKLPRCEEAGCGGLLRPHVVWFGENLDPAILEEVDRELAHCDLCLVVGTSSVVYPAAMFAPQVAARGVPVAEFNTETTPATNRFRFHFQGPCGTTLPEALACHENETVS
Numbers stand for hits; - = inactive; ? = inconclusive; . = no result given; ! = a repeat was not active. An excerpt weighted towards active compounds, which were near 3.8% of everything screened.

SMILES | ARNT TACC3 PPI | FGF22 binding | DENV2 CPE rescue | XiGFP reactiv | FN deposit inh | SIRT5 inh
Cc1cc(C)c(S(=O)(=O)/N=C2/C=C(Sc3ncn[nH]3)C(=O)c3ccccc32)cc1C | - | . | . | - | 38.6 | .
COc1ccc(/C=N/Nc2ccccn2)cc1O | 26 | - | - | - | - | -
C[C@@H]1CN([C@H](C)CO)C(=O)CCCn2cc(nn2)CO[C@@H]1CN(C)S(=O)(=O)c1ccc(Oc2ccccc2)cc1 | - | - | - | - | - | -
CN1CCC(=O)N([C@H](COc2ccccc2)Cc2ccccc2)CC1 | - | - | 20 | - | - | -
COCC(=O)N1CC2(CN(Cc3ccccc3Cl)C2)c2c([nH]c3cc(OC)ccc23)[C@H]1CO | . | . | . | - | . | .
CCOP(=O)(OCC)C1NC(=O)N(c2ccccc2)C1=O (stereo not given) | - | - | - | - | - | 29.8
CO[C@@H]1CN(C)C(=O)c2cc(NC(=O)Nc3ccccc3)ccc2OC[C@H](C)N(CC2CC2)C[C@@H]1C | - | - | - | - | - | -
COc1cccc2c1NC(C(=O)O)C1CC=CC21 (stereo not given) | - | . | . | . | . | .
O=C(Nc1ccccc1)N1C[C@H]2[C@@H](c3ccccc31)[C@H](CO)N2Cc1ccccc1 | - | - | 56.9 | - | . | -
C[C@H]1CCCCO[C@@H](CN(C)C(=O)CCCN(C)C)[C@@H](C)CN([C@@H](C)CO)C(=O)c2cc(NS(=O)(=O)c3ccc(F)cc3)ccc2O1 | - | . | - | - | - | -
O=C(COC(=O)c1cc[n+]([O-])cc1)Nc1ccc(SC(F)F)cc1 | - | - | . | - | - | .
C[C@@H]1CCCCO[C@@H](CN(C)Cc2ccc3c(c2)OCO3)[C@H](C)CN([C@H](C)CO)C(=O)c2cc(NC(=O)C3CCCCC3)ccc2O1 | - | - | - | - | . | -
O=C(Nc1ccccc1)N[C@@H]1CC[C@@H](CCn2cc(-c3ccccc3F)nn2)O[C@@H]1CO | . | . | ? | - | . | -
CCNC(=O)N(C)C[C@H]1N[C@@](C)(C(=O)OC)[C@H]2C(=O)N(Cc3ccccc3)C(=O)[C@@H]12 | - | - | - | - | - | -
C[C@@H]1CN([C@H](C)CO)C(=O)c2cc(NS(=O)(=O)c3ccc(Cl)cc3)ccc2O[C@@H](C)CCCCO[C@@H]1CN(C)Cc1ccc2c(c1)OCO2 | - | . | ? | - | - | 19!
CCCCN(CCCC)S(=O)(=O)c1ccc(OC)c2ncccc12 | - | . | . | . | . | .
CC(=NNC(N)=O)C1=C(O)C(C(C)C)NC1=O (stereo not given) | 60 | - | ? | - | - | -
CNc1ccccc1C(C)(C)c1cc(-c2cccc(Br)c2)no1 | - | 43 | - | - | . | -
CCCCN(C)C(=O)c1nc2ccccn2c1CN1CCN(C/C=C/c2ccccc2)CC1 | - | - | . | - | - | -
C[C@H]1CN([C@@H](C)CO)S(=O)(=O)c2ccc(-c3cncnc3)cc2O[C@@H]1CN(C)C(=O)C1CCC1 | - | - | - | - | . | -
Cc1ccc(Nc2nc(N)nc(CN3CCN(Cc4ccc5c(c4)OCO5)CC3)n2)cc1Cl | - | . | . | . | . | .
C[C@@H]1CCCCO[C@@H](CN(C)C(=O)CCC(F)(F)F)[C@@H](C)CN([C@H](C)CO)C(=O)c2cc(NC(=O)Nc3ccc4c(c3)OCO4)ccc2O1 | - | - | 42 | - | . | -
CCCC(=O)Nc1ccc2c(c1)OC[C@@H](C)N(Cc1ccccn1)C[C@H](C)[C@@H](OC)CN(C)C2=O | - | - | 63.6 | - | - | -
CN1C[C@@H]2[C@H](c3ccccc31)[C@@H](CO)N2C(=O)c1ccccn1 | - | - | - | - | . | -
C[C@H]1CCCCO[C@@H](CN(C)Cc2ccc3c(c2)OCO3)[C@@H](C)CN([C@@H](C)CO)C(=O)c2cc(NS(=O)(=O)c3cccs3)ccc2O1 | - | - | 59.1! | - | . | .
SMILES | ARNT TACC3 PPI | FGF22 binding | DENV2 CPE rescue | XiGFP reactiv | FN deposit inh | SIRT5 inh
O=C(c1ccc(Cl)cc1)N1CCc2c([nH]c3ccccc23)C1C(F)(F)F (stereo not given) | - | - | 26.3 | - | - | -
C[C@H](CO)N1C[C@H](C)[C@@H](CN(C)C(=O)NC2CCCCC2)Oc2ccc(NC(=O)Nc3ccccc3)cc2CC1=O | - | - | 46 | - | - | -
COc1ccc(C(=O)CSc2nnc(-c3cc(C)on3)o2)cc1 | - | - | - | - | - | -
CCCNC(=O)N1C[C@@H](C)[C@@H](OC)CN(C)C(=O)c2ccc(NS(=O)(=O)CC(F)(F)F)cc2OC[C@H]1C | . | . | . | - | - | .
COc1ccc(CNC(=O)C[C@H]2C=C[C@H](NC(=O)c3ccc4c(c3)OCO4)[C@H](CO)O2)cc1 | . | . | 61 | - | - | -
CO/N=C\CC(=O)Nc1ccc(Cl)cc1Cl | - | 43 | - | - | - | -
C[C@@H]1CN([C@@H](C)CO)C(=O)c2cccc(NC(=O)Nc3ccccc3)c2O[C@@H]1CN(C)CC1CCCCC1 | - | - | 36 | - | . | -
O=C(COc1cccc2c1CCN(Cc1ccccc1)C2=O)N1CCCCC1 | - | 43.3 | - | - | . | -
C[C@@H]1CCCCO[C@H](CN(C)C(=O)Nc2ccc(C(F)(F)F)cc2)[C@H](C)CN([C@@H](C)CO)C(=O)c2cc(NC(=O)Nc3ccc(C(F)(F)F)cc3)ccc2O1 | - | - | 29.6 | - | - | .
O=C(NCc1ccccn1)Nc1cccc(NC(=O)NCc2ccccn2)c1 | 78 | . | . | . | - | .
CCOc1cc(/C=N/Nc2ccc(S(=O)(=O)Nc3ccccc3C(=O)O)cc2[N+](=O)[O-])cc(Cl)c1O | . | - | - | - | - | .
C[C@H](CO)N1C[C@H](C)[C@@H](CN(C)C(=O)Nc2ccc3c(c2)OCO3)Oc2cc(C3=CCCC3)ccc2S1(=O)=O | - | - | - | - | - | 20
O=C(NC1CC1)C1CCN(C2CCN(C(=O)CC3=CCCCC3)CC2)CC1 | - | - | - | - | - | 29
CCC(=O)Nc1ccc2c(c1)C(=O)N(C)C[C@H](OC)[C@H](C)CN(C(=O)Cc1cccnc1)[C@H](C)CO2 | - | - | - | - | - | -
C[C@@H]1CCCCO[C@H](CN(C)Cc2ccncc2)[C@H](C)CN([C@@H](C)CO)C(=O)c2cc(NS(=O)(=O)c3ccccc3)ccc2O1 | - | - | 33.2 | - | - | -
Cc1ccc(NC(=O)C[C@H]2CC[C@H]3[C@@H](COc4ccc(NC(=O)C5CCC5)cc4C(=O)N3C)O2)cc1 | - | - | - | - | - | -
C[C@H](CO)N1C[C@H](C)[C@@H](CN(C)CC2CCCCC2)Oc2c(NC(=O)Cc3ccccc3)cccc2C1=O | - | - | - | - | - | 21
